{"source": "paper PMC10871334", "about": "(bioRxiv, 2024)", "key": {"SUGCT [1]": {"target": "T1, SUGCT (Homo sapiens, UniProt Q9HAC7)", "T1 sequence (Q9HAC7 31-438 limits assumed)": "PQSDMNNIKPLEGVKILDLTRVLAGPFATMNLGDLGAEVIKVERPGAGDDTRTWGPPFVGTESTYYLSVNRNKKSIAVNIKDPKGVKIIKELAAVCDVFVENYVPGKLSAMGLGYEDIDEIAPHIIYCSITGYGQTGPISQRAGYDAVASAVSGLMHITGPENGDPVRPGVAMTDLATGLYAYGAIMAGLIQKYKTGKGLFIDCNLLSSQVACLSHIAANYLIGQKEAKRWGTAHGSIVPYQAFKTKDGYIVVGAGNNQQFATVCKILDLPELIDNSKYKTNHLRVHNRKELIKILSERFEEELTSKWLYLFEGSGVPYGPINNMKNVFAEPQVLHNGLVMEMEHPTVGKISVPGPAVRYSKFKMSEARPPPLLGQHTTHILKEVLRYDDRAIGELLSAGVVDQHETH", "experiment": "Fluorometric SUGCT enzyme assay coupled to HMG-CoA reductase", "type": "biochemical", "details": "for SUGCT inhibition at 10 μM (in words): repurchased hits"}, "[2]": {"test_system": "SUGCT overexpressing GA1 HEK-293 cells", "experiment": "C5DC in SUGCT overexpressing GA1", "type": "cell-based, human", "details": "treatment of SUGCT overexpressing GA1 HEK-293 cells", "outline": "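Stable SUGCT overexpression in Flp-In 293 cells by co-transfection with Flp recombinase and selection in 100 μg/ml hygromycin B for 2–3 weeks. GCDH knocked out by CRISPR-Cas9, with single-clone sorting. Cells grown at 37°C, 5% CO2 in DMEM with 10% FBS. Metabolites extracted with cold methanol:acetonitrile:water 5:3:2 overnight at −80°C, then analysed by reverse-phase C18 LC-MS in positive mode.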"}, "[3]": {"target": "T2, human HMG-CoA reductase (HMGCR) (Homo sapiens, UniProt P04035)", "T2 sequence (P04035 426-888)": "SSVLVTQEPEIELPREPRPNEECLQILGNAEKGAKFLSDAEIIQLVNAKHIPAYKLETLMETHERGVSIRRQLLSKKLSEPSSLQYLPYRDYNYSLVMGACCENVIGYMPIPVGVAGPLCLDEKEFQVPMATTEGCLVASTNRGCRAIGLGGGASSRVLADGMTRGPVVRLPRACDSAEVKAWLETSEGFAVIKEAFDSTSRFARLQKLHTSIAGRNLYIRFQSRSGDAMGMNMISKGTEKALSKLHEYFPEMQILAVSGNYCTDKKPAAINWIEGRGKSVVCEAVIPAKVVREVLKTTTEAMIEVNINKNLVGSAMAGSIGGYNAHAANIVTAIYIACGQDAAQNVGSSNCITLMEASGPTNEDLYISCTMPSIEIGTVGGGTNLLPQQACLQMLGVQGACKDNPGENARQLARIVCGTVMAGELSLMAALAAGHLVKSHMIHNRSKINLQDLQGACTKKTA", "experiment": "Spectrophotometric HMGCR counter-screen assay", "type": "biochemical", "details": "up to 100 μM", "outline": "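Human HMGCR catalytic domain (residues 426–888), N-terminal His-tagged, expressed in E. coli and IMAC-purified. Assay contains 9 U/L HMGCR, 150 μM HMG-CoA, 300 μM NADPH, 4 mM DTT and 0.1% Triton X-100 in 100 mM potassium phosphate, pH 7.4. NADPH consumption is followed by absorbance at 340 nm.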"}, "SUGCT [4]": {"target": "T1, SUGCT", "type": "biochemical", "details": "HMG-CoA as CoA donor, 30 minutes"}}, "note": "Entries after “also recorded” stand apart in the source; their conditions may differ.", "data": [{"smiles": "CC(C)c1nc(N(C)S(C)(=O)=O)nc(-c2ccc(F)cc2)c1/C=C/[C@@H](O)C[C@@H](O)CC(=O)O", "note": "[rosuvastatin]", "values": [{"measurement": "result in high throughput screen of FDA approved library", "setting": "SUGCT [1]; screening concentration 100 μM, coupled assay also detects HMGCR inhibitors", "result": "one of our hits"}]}, {"smiles": "O=C(O)CCCC(=O)O", "note": "[Glutarate, glutarate]", "values": [{"measurement": "mode of inhibition", "setting": "SUGCT [1]; with respect to HMG, increases apparent Km for HMG", "result": "competitive inhibitor"}]}, {"smiles": "CCCCC(=O)N(Cc1ccc(-c2ccccc2-c2nnn[nH]2)cc1)[C@H](C(=O)O)C(C)C", "note": "[Valsartan]", "values": [{"measurement": "effect on C5DC / activity in cells", "setting": "[2]", "result": "did not observe a decrease in C5DC; also recorded: unable to detect activity"}, {"measurement": "inhibition of HMGCR", "setting": "[3]", "result": "did not inhibit"}, {"measurement": "conversion into a CoA ester by SUGCT", "setting": "SUGCT [4]", "result": "no evidence"}, {"measurement": "SUGCT inhibition at 10 μM (in words)", "setting": "SUGCT [1]", "result": "inhibited"}, {"measurement": "IC50", "setting": "SUGCT [1]; IC50 (SUGCT inhibition), standard assay, 100 mM potassium phosphate pH 7.4", "result": 3.8, "unit": "µM"}, {"measurement": "inhibition at 10 µM", "setting": "SUGCT [1]; read-out: inhibition of SUGCT at 10 μM", "result": "> 50", "unit": "%"}]}, {"smiles": "O=C(O)CCc1nc(-c2ccccc2)c(-c2ccccc2)o1", "note": "[oxaprozin]", "values": [{"measurement": "SUGCT inhibition at 10 μM (in words)", "setting": "SUGCT [1]", "result": "inhibited"}]}, {"smiles": "CCCCC(=O)N(Cc1ccc(-c2ccccc2-c2nn[nH]n2)cc1)[C@H](C(=O)OCC)C(C)C", "note": "[valsartan ethyl ester, Valsartan ethyl ester]", "values": [{"measurement": "effect on C5DC / activity in cells", "setting": "[2]", "result": "did not observe a decrease in C5DC"}]}, {"smiles": "CCCCc1nc(Cl)c(CO)n1Cc1ccc(-c2ccccc2-c2nn[nH]n2)cc1", "note": "[losartan]", "values": [{"measurement": "activity of Angiotensin II Receptor Blockers on SUGCT (in words)", "setting": "SUGCT [1]; each ARB measured in duplicate at 10 μM", "result": "inactive"}]}]}
